In PubChem BioAssay:
Records with an inconclusive call do not appear.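 Rule for the calls, unless noted: active = inhibition over a set limit, the all-compound mean plus 3 SD, in both replicate runs; inconclusive = over that limit in just one replicate run; inactive = at or under that limit in both runs.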

Legend:
[1] = S. cerevisiae growth inhibition in permissive medium (OD615), pilot counter-assay for S. cerevisiae lifespan shortening project, permissive growth control (AID 705;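 active = growth inhibition above 25% in both replicates, a cutoff set 3 SD above the mean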); conditions: OD615, 24 h, at 10 µM, hits give high values
In short: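 assay system = Saccharomyces cerevisiae strain carrying genetically modified DeaD replicative-lifespan system | medium = SC raffinose/galactose permissive medium | dosing = 10 µM single dose, 0.25% DMSO | schedule = 24 h compound exposure at 30 °C after 4 h pre-growth | measured by = OD at 615 nm | read-out basis = growth inhibition from lowered OD615 after 24 h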

[2] = S. cerevisiae growth inhibition in restrictive medium, OD615, pilot screen, restrictive growth control, yeast lifespan reduction project (AID 706;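 active = growth inhibition above a set limit, 3 SD over mean compound inhibition, in both replicates, cut at about 43% in these data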;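 note: modified DeaD lifespan yeast strain shifted to restrictive glucose medium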); conditions: OD615, 48 h, at 10 µM, hits give high values
In short: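 Buffer or medium: CSMM-D glucose medium. Material: genetically modified Saccharomyces cerevisiae, DeaD replicative lifespan assay strain. Times: 48 h compound exposure at 30 °C. Measured by: optical density at 615 nm.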

[3] = doxorubicin toxicity protection in MRP-1 cells – H69AR cells, CellTiter-Glo, duplicate, MRP-1 activator project, pilot screen (AID 807;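 active = viability increase at or above a cutoff of the median across tested compounds plus 3 SD, cut at about 8.5% in these data, passing the limit was not always enough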;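 note: compound pretreatment 18-22 h then 72 h combined with doxorubicin; 0% = doxorubicin alone and 100% = vehicle without doxorubicin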); conditions: H69AR viability with doxorubicin, CellTiter-Glo luminescence; at 10 µM; hits give high values
[4] = viability of HCT116 without oncogenic beta-catenin – human colon tumor cells, pilot screen (AID 823;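 active = cell viability at or below a set limit in both duplicate runs, the limit being the all-compound median minus 4 SD, cut at about 23% in these data, passing the limit was not always enough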;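 note: 0% = wells killed by 20 µM Hyamine and 100% = untreated DMSO cell wells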); conditions: HCT116 beta-catenin knockout viability, CellTiter-Glo, 60 h; at 10 µM; hits give low values
[5] = viability of PTEN-null HCT116 cells – cell-based, HCT116 clonal line, CellTiter-Glo, pilot screen (AID 824;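 active = viability at or below 27.92% in each of two runs, the all-compound median minus 4 SD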;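 note: 0% = 20 µM Hyamine control and 100% = vehicle cell control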); conditions: HCT116 PTEN-deleted viability, 60 h, at 10 µM, hits give low values
[6] = RAM pathway blockade in budding yeast – dse1pr::URA3 reporter, 5-FOA selection, pilot screen (AID 869);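 note: 0% = DMSO wells with no growth and 100% = 10 µM 1-NA-PP1 with full growth; RAM network block rescues cells from 5-FOA so hits raise OD615 growth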; conditions: S. cerevisiae dse1pr::URA3 5-FOA growth, OD615, 2 d; at 10 µM; hits give high values; strain carries analog-sensitive mutant Cbk1 kinase
[7] = RAM signaling pathway blockade in yeast – S. cerevisiae, Pdr1DBD-CYC8 efflux-inhibited sensitized strain, primary screen (AID 1298;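 active = RAM network inhibition above 8.4% in each of two replicates, 3 SD over the compound average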;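 note: 0% = DMSO untreated cells without growth and 100% = 10 µM 1-NA-PP1 full growth; higher means more yeast growth rescued from 5-FOA killing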); conditions: S. cerevisiae cbk1-as DSE1-URA3 strain, 5-FOA growth OD615, 2 d; at 50 µM; hits give high values

O=C(COC(=O)c1cnccn1)c1ccc2c(c1)CCCC2
inactive: growth inhibition [1] -11.3% | growth inhibition [2] -17.1% | viability increase [3] -1.19% | viability [4] 91.9% | viability [5] 88.6% | inhibition [6] 1.32% | RAM network inhibition [7] 1.14%

Brc1cccc(-c2nnc(SCc3ccon3)n2-c2ccccc2)c1
inactive: growth inhibition [1] -5.09% | growth inhibition [2] 3.47% | viability increase [3] -5.94% | viability [4] 92.3% | viability [5] 78.7% | inhibition [6] 1.46% | RAM network inhibition [7] 0.07%

COc1ccc(OCCNS(=O)(=O)c2ccccc2)cc1
inactive: growth inhibition [1] -18.1% | growth inhibition [2] -18.5% | viability increase [3] 0.87% | viability [4] 94.5% | viability [5] 97.2% | inhibition [6] 0.965% | RAM network inhibition [7] 1.42%

CCC(CC)C(=O)Nc1cc(=O)n(C)c(=O)n1C
inactive: growth inhibition [1] -3.07% | growth inhibition [2] 8.82% | viability increase [3] -0.82% | viability [4] 92.8% | viability [5] 87.4% | inhibition [6] 0.18% | RAM network inhibition [7] -2.19%

CC(=O)N1CCc2cc(C(=O)CN3CCCN(Cc4ccc(F)cc4)C3)ccc21
inactive: growth inhibition [1] 4.55% | growth inhibition [2] 9.21% | viability increase [3] -1.12% | viability [4] 102% | viability [5] 95.8% | inhibition [6] 1.48% | RAM network inhibition [7] 2.92%

O=C(CCN1C(=O)c2ccccc2C1=O)N1CCN(Cc2ccc(Cl)cc2Cl)CC1
inactive: growth inhibition [1] -8.77% | growth inhibition [2] -18% | viability increase [3] 1.45% | viability [4] 98.3% | viability [5] 104% | inhibition [6] 1.12% | RAM network inhibition [7] 7.67%

O=C(CSc1nnc(C2COc3ccccc3O2)o1)N1CCCCC1 (configuration not stated)
inactive: growth inhibition [1] -7.62% | growth inhibition [2] 2.56% | viability increase [3] -0.36% | viability [4] 98.7% | viability [5] 105% | inhibition [6] -0.035% | RAM network inhibition [7] 0.97%

COC(=O)Cn1cnc2c(nnn2-c2cccc(Cl)c2)c1=O
inactive: growth inhibition [1] -0.625% | growth inhibition [2] 0.135% | viability increase [3] 1.53% | viability [4] 108% | viability [5] 99.4% | inhibition [6] 1.28% | RAM network inhibition [7] -1.59%

CCOC(=O)C1CCCN(C(=O)Cn2nc(Cc3cccnc3)c3ccccc3c2=O)C1 (configuration not stated)
inactive: growth inhibition [1] 3.18% | growth inhibition [2] -7.92% | viability increase [3] 1.09% | viability [4] 99.5% | viability [5] 102% | inhibition [6] 2.21% | RAM network inhibition [7] 2.19%

O=C(O)CC(NC(=O)OCc1ccccc1)c1ccccc1 (configuration not stated)
inactive: growth inhibition [1] 2.56% | growth inhibition [2] -5.79% | viability increase [3] -1.78% | viability [4] 91.7% | viability [5] 96.5% | inhibition [6] 1.17% | RAM network inhibition [7] -0.33%

O=C(Nc1ccccc1)N1CCN(Cc2ccc3c(c2)OCO3)CC1
inactive: growth inhibition [1] 5.22% | growth inhibition [2] -15.8% | viability increase [3] -1.15% | viability [4] 101% | viability [5] 96.8% | inhibition [6] 1.25% | RAM network inhibition [7] 2.76%

O=C(Nc1c(C(=O)O)oc2ccc(Br)cc12)c1ccccc1
inactive: growth inhibition [1] -34% | growth inhibition [2] 2.99% | viability increase [3] -3.96% | viability [4] 101% | viability [5] 99.5% | inhibition [6] 2.95% | RAM network inhibition [7] -2.35%

COc1ccc(N2C(=O)C3CCCN3C2c2cccc(C)c2)cc1 (configuration not stated)
inactive: growth inhibition [1] 2.65% | growth inhibition [2] 15% | viability increase [3] -3.13% | viability [4] 97.4% | viability [5] 100% | inhibition [6] 1.83% | RAM network inhibition [7] -1.25%

CCCn1c(CN2CCN(C(=O)c3ccco3)CC2)nc2c1c(=O)n(C)c(=O)n2C
inactive: growth inhibition [1] -14.1% | growth inhibition [2] -25.5% | viability increase [3] -1.84% | viability [4] 97% | viability [5] 93.8% | inhibition [6] 0.34% | RAM network inhibition [7] 2.82%

CC(=O)Nc1ccc(NC(=O)CSc2nccn2Cc2ccccc2)cc1
inactive: growth inhibition [1] -0.94% | growth inhibition [2] 3.38% | viability increase [3] -1.64% | viability [4] 86.9% | viability [5] 88.8% | inhibition [6] -0.265% | RAM network inhibition [7] 0.96%

COc1ccc(CC(=O)Nc2cc(=O)n(C)c(=O)n2C)cc1
inactive: growth inhibition [1] -5.75% | growth inhibition [2] -4.35% | viability increase [3] 0.44% | viability [4] 102% | viability [5] 91% | inhibition [6] 1.85% | RAM network inhibition [7] -2.12%

O=C(Nc1ccc(F)cc1)C1CCC(N2C(=O)c3ccccc3C2=O)CC1 (configuration not stated)
inactive: growth inhibition [1] -11.6% | growth inhibition [2] -20.7% | viability increase [3] -7.05% | viability [4] 86.3% | viability [5] 96.1% | inhibition [6] 1.48% | RAM network inhibition [7] 12.4%

COc1cccc2cc(C(=O)N3CCC(C)CC3)c(=O)oc12
inactive: growth inhibition [1] -2.37% | growth inhibition [2] -3.85% | viability increase [3] -0.12% | viability [4] 96.8% | viability [5] 90.5% | inhibition [6] 1.17% | RAM network inhibition [7] 4.51%

CC(=O)CCc1c(C)[nH]c2ccc(NC(C)=O)cc2c1=O
inactive: growth inhibition [1] 5.26% | growth inhibition [2] 8.18% | viability increase [3] -0.95% | viability [4] 100% | viability [5] 98% | inhibition [6] 0.77% | RAM network inhibition [7] 2.81%

CCn1cc(C(=O)N2CCn3c(nc4ccccc43)C2)c(=O)c2ccc(C)nc21
inactive: growth inhibition [1] -10.2% | growth inhibition [2] -4.84% | viability increase [3] -2.81% | viability [4] 104% | viability [5] 94.3% | inhibition [6] 2.08% | RAM network inhibition [7] 0.07%

Cc1nnc(SCCn2c(N3CCCC(C)C3)nc3c2c(=O)n(C)c(=O)n3C)s1 (configuration not stated)
inactive: growth inhibition [1] -11.4% | growth inhibition [2] -13.6% | viability increase [3] -3.23% | viability [4] 94.2% | viability [5] 97.2% | inhibition [6] 2.31% | RAM network inhibition [7] 1.84%

Cc1cc(C(=O)NCc2cccs2)n(-c2ccccc2)n1
inactive: growth inhibition [1] -10.7% | growth inhibition [2] -6.11% | viability increase [3] 0.91% | viability [4] 102% | viability [5] 90.6% | inhibition [6] 1.03% | RAM network inhibition [7] 5.86%

Cn1c(C(=O)N2CCN(c3ccc(Cl)cc3)CC2)cc2c(=O)n(C)c3ccccc3c21
inactive: growth inhibition [1] -9.61% | growth inhibition [2] 2.92% | viability increase [3] -0.43% | viability [4] 93% | viability [5] 90.6% | inhibition [6] 2.57% | RAM network inhibition [7] 2.59%

COC(=O)CSc1nc(C)cc(Oc2ccccc2)n1
inactive: growth inhibition [1] -8.61% | growth inhibition [2] -5.81% | viability increase [3] -1.76% | viability [4] 104% | viability [5] 95.8% | inhibition [6] 1.48% | RAM network inhibition [7] 4.9%

O=C1Nc2ccccc2C(O)(C(=O)NC2CC2)N1c1ccc(Cl)c(Cl)c1 (configuration not stated)
inactive: growth inhibition [1] -1.51% | growth inhibition [2] -1.06% | viability increase [3] -4.14% | viability [4] 92.5% | viability [5] 95% | inhibition [6] 1.22% | RAM network inhibition [7] 3.99%

O=C(NCc1ccco1)N1c2ccccc2Sc2ccccc21
inactive: growth inhibition [1] -12.9% | growth inhibition [2] -8.64% | viability increase [3] -4.68% | viability [4] 88% | viability [5] 91.6% | inhibition [6] 0.805% | RAM network inhibition [7] 4.32%

COc1ccccc1C(=O)NC(C)c1nc2ccccc2[nH]1 (configuration not stated)
inactive: growth inhibition [1] -3.51% | growth inhibition [2] -5.35% | viability increase [3] 2.18% | viability [4] 99% | viability [5] 93% | inhibition [6] 3.37% | RAM network inhibition [7] 1.06%

C=CCN(C1CCCCC1)S(=O)(=O)c1ccc2c(c1)oc(=O)n2C
inactive: growth inhibition [1] -16.7% | growth inhibition [2] -11.6% | viability increase [3] -4.14% | viability [4] 86.5% | viability [5] 80.4% | inhibition [6] 2.28% | RAM network inhibition [7] 6%

NC(=O)CSc1ncnc2c1oc1ccccc12
inactive: growth inhibition [1] -17.7% | growth inhibition [2] -9.65% | viability increase [3] -2.08% | viability [4] 99.5% | viability [5] 91.6% | inhibition [6] 0.41% | RAM network inhibition [7] 0.74%

Cc1ccnc(NC2c3ccccc3C(=O)N2Cc2ccccc2Cl)c1 (configuration not stated)
inactive: growth inhibition [1] 4.26% | growth inhibition [2] 2.1% | viability increase [3] -3.54% | viability [4] 73% | viability [5] 86.8% | inhibition [6] 2.44% | RAM network inhibition [7] 3.54%

CCOc1ccc(N2C(=O)CC(N3CCN(C4CCc5ccccc5C4)CC3)C2=O)cc1 (configuration not stated)
inactive: growth inhibition [1] 2.08% | growth inhibition [2] 0.34% | viability increase [3] -1.42% | viability [4] 94.6% | viability [5] 93.1% | inhibition [6] 1.93% | RAM network inhibition [7] 1.53%

CN(C)C(=O)Nc1cnc2ccccc2c1
inactive: growth inhibition [1] 0.64% | growth inhibition [2] -11.9% | viability increase [3] -0.11% | viability [4] 104% | viability [5] 99.3% | inhibition [6] 1.16% | RAM network inhibition [7] 1.97%

CC1CCCN(c2ncnc3c2cnn3-c2ccccc2)C1 (configuration not stated)
inactive: growth inhibition [1] -2.51% | growth inhibition [2] -4.29% | viability increase [3] -2.92% | viability [4] 77.5% | viability [5] 73.5% | inhibition [6] 0.15% | RAM network inhibition [7] 4.59%

Cc1c(NC(=O)c2ccc3c(c2)OCO3)cccc1-c1nc2ncccc2o1
inactive: growth inhibition [1] -9.32% | growth inhibition [2] -13.2% | viability increase [3] -1.14% | viability [4] 102% | viability [5] 95.3% | inhibition [6] 2.48% | RAM network inhibition [7] 3.92%

Cc1nc(Sc2nnnn2-c2ccccc2)c(C#N)c(C)c1C
inactive: growth inhibition [1] -13.8% | growth inhibition [2] -9.12% | viability increase [3] -2.52% | viability [4] 108% | viability [5] 97% | inhibition [6] 2.97% | RAM network inhibition [7] 9.98%

Cc1cc(N2C(=O)CC(Cc3ccccc3)C2=O)no1 (configuration not stated)
inactive: growth inhibition [1] -6.49% | growth inhibition [2] -11.5% | viability increase [3] 1.08% | viability [4] 103% | viability [5] 103% | inhibition [6] 1.55% | RAM network inhibition [7] 2.8%
